Laboratory results from the RNAGym collection of RNA variant scans (doi:10.1126/science.aae0568).
Fewer inactive variants are shown than the library holds.

B1: tRNA (parent)
chain: GUUCCGUUGGCGUAAUGGUAACGCGUCUCCCUCCUAAGGAGAAGACUGCGGGUUCGAGUCCCGUACGGAACG

Variants of: B1
Test: yeast fitness relative to wild type (ratio to wild type); higher = fitter; tRNA-Arg(CCU), competitive growth, 37 C, YPD
In short: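 For this measurement, the tRNA-Arg(CCU) gene was varied by chemical synthesis at a 3% per-site mutation rate across 69 sites, and each variant was placed at the native genomic locus in Saccharomyces cerevisiae. The pooled strains went through a 24-hour competition in YPD at 37°C in six parallel replicates, with amplicons from start and end populations read by 100-nucleotide paired-end sequencing. Darwinian fitness relative to wild type followed from the change in each genotype's frequency. Genotypes needed ≥ 100 starting reads, and estimates < 0.5 were set to 0.5.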

Row | Variant | yeast fitness
1 | G12A C49U G67C A69G | ≤ 0.5
2 | G12A A15U G63A | 0.601
3 | G12A C27G C55A G58A | ≤ 0.5
4 | G12A G18A C31U A70G | ≤ 0.5
5 | G12A G23C G56C C61G | ≤ 0.5
6 | G12A A40C U59G A65G | ≤ 0.5
7 | G12A C24U G67A A69U | ≤ 0.5
8 | G12A A15U A21C C49U | ≤ 0.5
9 | G12A G17A U26A A40U | ≤ 0.5
10 | G12A A21G C24G U28G | 0.992
11 | G12A A15G G44C U59A | ≤ 0.5
12 | G12A C49U C62U | 0.68
13 | G12A C29A A42U | 0.616
14 | G12A A37U A57C | 0.608
15 | G12A C24U C29A | ≤ 0.5
16 | G12A C24G C33A A40C | ≤ 0.5
17 | G12A A21C | 0.643
18 | G12A A21G | 1.04
19 | C11U U64C A65G | 0.667
20 | G12A G23A U35G A36G C46U A57U | ≤ 0.5
21 | G12A A42C G52A | 0.585
22 | G12A A14C | 0.796
23 | G12A C24G U26G G39C C49G | 0.511
24 | G12A C24A | 0.751

Row | Variant | yeast fitness
25 | G12A C24G | 0.758
26 | G12A C24U | 0.697
27 | G12A C24A C27A | ≤ 0.5
28 | G12A A15G | 0.843
29 | G12A A15U | 0.782
30 | G12A A20U A42C G68A | 0.519
31 | G12A A15G C22U C31A U35G C61U A65C | ≤ 0.5
32 | G12A C24G A36G A65U | ≤ 0.5
33 | G12A | 0.999
34 | G12A A40C U64G | ≤ 0.5
35 | G12A A36G C49G | ≤ 0.5
36 | G12A A36C G41A U53C | ≤ 0.5
37 | G12A A21U A69C | ≤ 0.5
38 | G12A A37G A65G A69C | ≤ 0.5
39 | G12A G50C C66U | ≤ 0.5
40 | G12A C27G A42C | 0.548
41 | G12A A20U A21U C34G G63C | ≤ 0.5
42 | G12A A21U C55U C62G | ≤ 0.5
43 | G12A C24A A36U C61U G67U | 0.69
44 | G12A C31U C61U U64A | ≤ 0.5
45 | G12A A15U C22A U26A G58A | 0.629
46 | G12A A37C C61U | ≤ 0.5
47 | G12A A15C C62U C66G A70G | 0.562
48 | G12A G44A C66U | 0.697

Row | Variant | yeast fitness
49 | G12A A42G U54A A65C | ≤ 0.5
50 | G12A G68A | 0.771
51 | G12A G18C A42U G58A G68A | ≤ 0.5
52 | G12A C55U C66G | 0.569
53 | G12A C31U A36C G39C C55U A57U | ≤ 0.5
54 | G12A G23C G25A U59A G63A | ≤ 0.5
55 | G12A C62U A70G | 0.69
56 | G12A G18C A42U | 0.65
57 | G12A G48A C66U G67A | ≤ 0.5
58 | G12A C31U A70G | 0.803
59 | G12A C24A A36U U54C C61U | ≤ 0.5
60 | G12A C31A U32C U53C C60G | ≤ 0.5
61 | G12A G23C C30G A37U C62U A65U | ≤ 0.5
62 | G12A C22U C30G C31A G39C A57G | ≤ 0.5
63 | G12A C33G C46U G50C | 0.595
64 | G12A C46U | 0.9
65 | G12A C31G G48C C66G | ≤ 0.5
66 | G12A C33G G38C | ≤ 0.5
67 | G12A C49A G52C | ≤ 0.5
68 | G12A A42G A65C | 0.6
69 | G12A A42G A65U | ≤ 0.5
70 | G12A C30G C49A G51A | ≤ 0.5
71 | G12A A14G C27G C34G A37U U64A | ≤ 0.5
72 | G12A C31G | 0.963

Row | Variant | yeast fitness
73 | G12A G38A | 0.728
74 | G12A C22G A69U | 0.791
75 | G12A A20U | 0.831
76 | G12A C33U G41C | ≤ 0.5
77 | G12A G41C | 0.864
78 | G12A G41A | 0.889
79 | G12A G18C | 0.591
80 | G12A C27U C33U U47A A70C | ≤ 0.5
81 | G12A G23C C49A A57C | ≤ 0.5
82 | G12A G25A | 0.819
83 | G12A G38A C60G | ≤ 0.5
84 | G12A G23A U35G G58A | ≤ 0.5
85 | G12A A36C G51A | 0.603
86 | G12A A36U A37G | 0.543
87 | G12A A43C | 0.855
88 | G12A A43U | 0.889
89 | G12A A43G | 0.988
90 | G12A C46G A57C | ≤ 0.5
91 | G12A C24G G38A A40C A43C C46U G68C A69U | ≤ 0.5
92 | G12A G18C A36C | 0.537
93 | C11U U59C | 0.937
94 | C11U U59G | 0.786
95 | G12A C66G | 0.79
96 | G12A C66A | 0.654

Row | Variant | yeast fitness
97 | G12A C66U | 0.834
98 | G12A C22G A45G C49U U53A C66G | ≤ 0.5
99 | G12A C29A U35A | ≤ 0.5
100 | G12A A14C C34U A37G | ≤ 0.5
101 | G12A G17A C29U | ≤ 0.5
102 | G12A G18U G39A | ≤ 0.5
103 | G12A A15G A65C A70G | ≤ 0.5
104 | G12A C30U U54A | 0.52
105 | G12A C30U U54C | ≤ 0.5
106 | G12A G18C C62U G63C A70C | ≤ 0.5
107 | G12A C27A C30G G68U | ≤ 0.5
108 | G12A C31A A42G A57U U59A | ≤ 0.5
109 | G12A G44C | 0.727
110 | G12A G44A | 0.935
111 | G12A C22A A57C U64A | ≤ 0.5
112 | G12A A43U G48A C61G A70C | ≤ 0.5
113 | G12A C24U A36C C46U C60U A65C | 0.729
114 | G12A G44C C49G | 0.799
115 | G12A C29A G67C | ≤ 0.5
116 | G12A G25A G56A | 0.599
117 | G12A A20G U26C C31G C33U A42U | ≤ 0.5
118 | G12A G50C G68C | 0.522
119 | G12A C24G C29A A69U A70G | ≤ 0.5
120 | G12A U13A A14G G38C | ≤ 0.5

Row | Variant | yeast fitness
121 | G12A C29U C55G A65U | ≤ 0.5
122 | G12A C24U G67C | 0.603
123 | G12A A45C | 0.834
124 | G12A A21G C31A | 0.625
125 | G12A G25A G48A | 0.66
126 | G12A C30A | 0.915
127 | G12A C30U | 0.836
128 | G12A A37G A43G U53A G58C C66G | ≤ 0.5
129 | G12A C27G U32G | ≤ 0.5
130 | G12A C24G U26G A40U | ≤ 0.5
131 | G12A A15G U54G | ≤ 0.5
132 | G12A G23C C61G | ≤ 0.5
133 | G12A G18A A21U G41A C46U | 0.535
134 | G12A G17A | 0.881
135 | G12A C27G C46A C55U | 0.603
136 | G12A A40G | 0.871
137 | G12A A40C | 0.792
138 | G12A A40U | 1
139 | G12A C27G G48A | ≤ 0.5
140 | G12A G18A C61G A70G | 0.682
141 | G12A A65G A69C | 0.556
142 | G12A A14U A57G C61U | ≤ 0.5
143 | G12A C27G A69C | ≤ 0.5
144 | G12A A43U A45C A57G C60U G68C | ≤ 0.5

Row | Variant | yeast fitness
145 | G12A A36C A40U G41C | 0.576
146 | G12A C49U G56A C61G | ≤ 0.5
147 | G12A C62A | 0.823
148 | G12A C62U | 0.815
149 | G12A A20G C22U | ≤ 0.5
150 | G12A A14G A36U C46A | ≤ 0.5
151 | G12A C30A C55A G67A | ≤ 0.5
152 | G12A G50A | 1.01
153 | G12A A15G A65G | 0.541
154 | G12A A42G A69U | 0.688
155 | G12A C27G A65G G68U | 0.544
156 | G12A C22U C24U | ≤ 0.5
157 | G12A A14G C30G C46A G67U | ≤ 0.5
158 | G12A C49G | 0.943
159 | G12A C49A | 0.67
160 | G12A C31G C34A | 0.585
161 | G12A A36U G63A | ≤ 0.5
162 | G12A G52A U59C | ≤ 0.5
163 | G12A G48C G68C A70U | ≤ 0.5
164 | G12A A15C C27G C49G | ≤ 0.5
165 | G12A A36G U47G U54C A65U | ≤ 0.5
166 | G12A A20U C27A U32C C55U G68A | ≤ 0.5
167 | G12A G38C C46G C49G G51C C61U | ≤ 0.5
